An excerpt weighted towards active compounds, which were near 1.7% of everything screened.
Cneo AK release: Cryptococcus neoformans cell lysis inducers, primary screen, AK release luminescence, single concentration; lysis activity, % at 15 µM; 0.2% of 360,000 active; C. neoformans lysis, adenylate kinase release luminescence, 4 h; normalised: neutral wells 0, clomiphene wells 100;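 active = mean lysis activity across replicates of at least 80%, whatever share of replicates individually reach that level; inactive = mean lysis activity below 80%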
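Material – Cryptococcus neoformans yeast cells · Quantity – 5 × 10^6 yeast cells/mL · Buffer or medium – YPD medium · Compound – single dose · Timing – 4 h static compound exposure, 37 °C, read 1 h post-reagent · Signal – adenylate kinase release luminescence · Read-out basis – lysis from increased AK signal · Benchmarks – Clomiphene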
CaV13 FRET inh: Primary screen for inhibitors of IQ motif and Ca2+-dependent inactivation inhibitor domain binding in CACNA1D, Förster resonance energy transfer in living cells, …. HEK cells, CFP/YFP FRET ICDI-IQ, plate reader, 10 min; percent FRET-ratio fall versus neutral wells. inhibition, % at 12.3 µM. 0.098% of 340,000 active. AID 743397;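 active = mean replicate inhibition of at least 30% and at least 1% of replicates passing that level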
CFTR F508del cor: F508del CFTR correction, initial screen, CFBE line, single point; CFBE cells, YFP halide quenching; stimulated with forskolin plus potentiator P3; % fluorescence drop versus neutral controls; activity (quench increase), % at 7.58 µM; 0.36% of 350,000 active; AID 720511, 2013;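 active = mean added fluorescence quench of at least 8% versus neutral control, with both replicates also reaching 8%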;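 note: cells transiently co-express mutant CFTR-F508del with the halide-sensitive YFP; corrector assay measuring rescue of mutant channel to the surface after 24 h compound exposure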
rRNA inh HTS: reduced GFP signal of wild-type E. coli, primary screen, bacterial rRNA inhibitor project, GFP/RFP fluorescence, OD600, single point; E. coli WT GFP vs humanized-ribosome RFP mutants, 24 h; hits give low values; DMSO median 0, no signal -100; GFP signal change (wild-type ribosome), % (test concentration not listed); 1.6% of 350,000 active;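 active = significant combined selectivity score with lowered wild-type GFP, culture density cut under 30%, mutant RFP and density less affected; inactive = any of these conditions unmet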
Hits are given with their value; n = inactive; x = no result given.

SMILES | Cneo AK release | CaV13 FRET inh | CFTR F508del cor | rRNA inh HTS
CNC(=O)C1CC(=O)N(c2ccc(OCC(=O)Nc3ccccc3)cc2)C1 (stereo not drawn) | n | n | 10.2 | n
Cc1[nH][nH]c(=O)c1C(c1c(C)[nH][nH]c1=O)c1cn(Cc2ccc(Cl)c(Cl)c2)c2ccccc12 | n | n | n | -30
CC(=O)Nc1ccc(S(=O)(=O)N2CCN(S(=O)(=O)c3ccccc3)CC2)cc1 | n | n | n | n
Cn1c2ccccc2c2ccc3c(c21)C(=O)C=CC3=O | x | n | n | -24.9
COc1ccc2c3c([nH]c2c1)[C@@H](CO)N(Cc1cccc(F)c1)CC31CCN(CC2CC2)CC1 | x | x | n | n
CCNC(=O)C[C@H]1CC[C@@H]2[C@@H](COc3ccc(NS(C)(=O)=O)cc3C(=O)N2C)O1 | n | x | n | n
COc1cccc(C(=O)Nc2ccc3c(c2)C(=O)N(C)C[C@@H](OC)[C@@H](C)CN[C@@H](C)CO3)c1 | n | x | n | n
N#CC1=C(N)OC2=C(CCc3ccccc32)C1c1ccccc1Cl (stereo not drawn) | n | n | 10 | -22
CO[C@H]1CN(C)C(=O)c2cc(NC(=O)c3ccccc3F)ccc2OC[C@H](C)N(C(C)=O)C[C@H]1C | 95.2 | x | n | n
CCCNC(=O)C[C@@H]1CC[C@@H]2[C@@H](COc3ccc(NC(=O)c4cccc(Cl)c4)cc3C(=O)N2C)O1 | x | x | n | n
CCCn1cc(S(=O)(=O)c2ccc(Cl)cc2)c(=O)c2cc(OC)ccc21 | n | n | n | -28.0
O=C(CSc1ccncc1)Nc1ccc2ccccc2c1 | x | n | n | -31
O=C(Nc1ccc(Nc2ccccc2)cc1)c1c(F)c(F)c(F)c(F)c1F | n | n | n | n
CN1CCN(C(=O)C[C@@H]2CC[C@@H]3[C@H](COC[C@H](O)CN3Cc3ccc(Oc4ccccc4)cc3)O2)CC1 | n | x | n | n
O=C(Nc1ccc2c(c1)OCCO2)c1cc(-c2ccccc2)nc2ccccc12 | n | n | x | x
CC(C)OP(=O)(c1ccc(N(C)C)cc1)C(Nc1ccccc1)c1ccccc1 (stereo not drawn) | x | n | n | -27
CC(=O)N1CCc2c(sc(NC(=O)C3CCN(S(=O)(=O)c4cccs4)CC3)c2C(N)=O)C1 | n | n | n | n
O=[N+]([O-])c1cccc(-c2csc(N/N=C/c3cccc(O)c3)n2)c1 | x | n | n | -41.5
COc1ccccc1/C=C/C(=O)Nc1ccc(S(=O)(=O)Nc2cc(C)on2)cc1 | n | n | n | -35.0
O=S(=O)(c1ccc(Cl)cc1)N1CCN(Cc2c[nH]c3ccccc23)CC1 | n | n | x | x
COC(=O)N/N=C/c1cc(Cl)c(OCc2ccccc2F)c(OC)c1 | n | n | n | -16
CO[C@H]1CN(C)C(=O)c2cc(NS(=O)(=O)c3ccc(C)cc3)ccc2OC[C@@H](C)N(C)C[C@H]1C | n | x | n | n
CC(C)[C@@H]1C(=O)N[C@H](c2ccc3c(c2)OCO3)CC=CC[C@H](C)Oc2ccccc2C(=O)N1C (mixture of isomers) | x | x | x | n
C[C@@H]1CN([C@H](C)CO)S(=O)(=O)c2ccc(C3=CCCC3)cc2O[C@H]1CN(C)Cc1ccncc1 | n | x | n | n
CCCC(=O)Nc1ccc2c(c1)OC[C@@H](C)N(Cc1ccccn1)C[C@@H](C)[C@H](OC)CN(C)C2=O | 94 | x | n | n
SMILES | Cneo AK release | CaV13 FRET inh | CFTR F508del cor | rRNA inh HTS
C[C@@H]1CN([C@H](C)CO)C(=O)c2cccc(NC(=O)C3CC3)c2O[C@H]1CN(C)Cc1ccc(C(=O)Nc2ccccc2N)cc1 | n | x | n | n
NS(=O)(=O)c1ccc(CCNC(=O)/C=C/c2ccc([N+](=O)[O-])cc2)cc1 | x | n | n | -18
O=C(Nc1ccc(F)cc1)N1CC(=O)N2[C@@H](CO)[C@H](c3ccc(-c4ccc(F)cc4)cc3)[C@@H]2C1 | x | x | n | n
COc1cccc(/C=C/C(=O)OCC(=O)N2c3ccccc3CC2C)c1 (stereo not drawn) | n | n | n | -18
O=[N+]([O-])c1c(Nc2cccc(O)c2)cc(Cl)c2nonc12 | n | n | n | -45.2
COc1cccc(C#Cc2ccc([C@@H]3[C@@H](CO)N4C(=O)CN(C(=O)c5ccncc5)C[C@@H]34)cc2)c1 | x | x | n | n
